# Sampled rows, rich in hits. Any-hit rate of the full collection: about 2.4%.
# STEP block = blocks human striatal-enriched tyrosine phosphatase; P54829; recombinant STEP, OMFP fluorogenic substrate, fluorescence; inhibition, % at 20 µM; actives 0.25% (n = 360,000);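 active means inhibition at 20 µM, scaled per plate between control wells, above about 37%, limit read from the data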;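 further: 0% = DMSO with enzyme and substrate and 100% = substrate only without enzyme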
#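 Material: STEP (striatal-enriched tyrosine phosphatase) enzyme, cell-free | Medium: 50 mM Bis-Tris pH 6.0 with 2.5 mM DTT and 0.005% Tween 20 | Read-out: Percent inhibition scaled to no-enzyme and uninhibited-enzyme controls, plate-pattern corrected | Signal: Fluorescence read at 480 nm ex / 540 nm em | Times: 20 min reaction, room temperature, in the dark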
# NadD block = inhibitors of Staphylococcus aureus NadD | inhibition, % at 20 µM | actives 0.78% (n = 360,000) | purified NadD enzyme, colorimetric absorbance read-out | AID 602399; in the data active means inhibition above about 26%
# LMPTP inh = LMPTP (human) inhibition; P24666; recombinant LMPTP-A, OMFP fluorogenic substrate, fluorescence intensity; inhibition, % at 20 µM; actives 0.22% (n = 360,000); AID 651560;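 active means compounds that cut the enzyme signal by at least half of the control window in the single-dose screen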;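 further: plate controls were DMSO wells with enzyme plus substrate for no effect and substrate without enzyme for full effect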
#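 Assay system: LMPTP-A phosphatase enzyme | Input: 0.625 nM enzyme | Also added: Fluorogenic phosphatase substrate OMFP at 400 µM final | Compound dosing: One test concentration per compound, 20 µM, with 3% DMSO overall | Schedule: 50 min enzyme reaction at room temperature, protected from light | Signal: Fluorescence intensity | Benchmarks: no-enzyme and uninhibited controls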
# SUMO1-SIM PPI = modulators of human SUMO1-mediated protein-protein interactions. SUMO1 binding to a labelled peptide, TR-FRET, 1 h. inhibition, % at 20 µM. actives 0.33% (n = 360,000). AID 602429; in the data active means inhibition above about 37%
# DNMT1 block = inhibitors of human DNMT1. inhibition (reported as % activation of signal), % at 10 µM. P26358. actives 0.83% (n = 360,000). DNMT1 molecular beacon, Hinp1I cleavage, fluorescence; in the data active means inhibition above about 50%
# Scp1 inh = inhibitors of human Scp-1 phosphatase; Recombinant Scp1, phosphopeptide, malachite green phosphate absorbance; inhibition, % at 20 µM; actives 0.88% (n = 340,000); AID 493091;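 active means inhibition above about 50% at 20 µM, limit read from the data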;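 further: plate controls were DMSO wells with enzyme for no effect and wells lacking enzyme for full effect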
#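 Test system: SCP-1 catalytic domain; Buffer or medium: Acidic Tris acetate buffer with magnesium and detergent; Also added: Phosphorylated 17-residue peptide substrate; Compound: single 20 µM dose, 1% DMSO; Schedule: enzyme reaction 45 min at room temperature, colour 5 min, stabilisation 30 min; Signal: Phosphate-binding colour reagent, absorbance read at 630 nm.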
# Scp-1 conf = Scp-1 (human) inhibition, single-dose confirmed; actives 61% (n = 2,500); shares compounds with Scp1 inh; recombinant SCP-1 catalytic domain, phosphate release, malachite green absorbance; inhibition, % at 20 µM;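 further: plate controls were DMSO with enzyme for no effect and buffer wells lacking enzyme for full effect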
# Scp-1 MG ctr = counter-screen for Scp-1 inhibitors: colorimetric interference | 2,500 tested, under 10 active | shares compounds with Scp1 inh | Colorimetric interference counterscreen, malachite green absorbance 630 nm | apparent inhibition (interference), % at 20 µM;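 further: compounds added after enzyme reaction finished so only phosphate colour detection is probed; plate controls were DMSO wells with completed Scp-1 reaction for no effect and substrate wells lacking enzyme for full effect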
# Scp-1 Tm shift = validation of human Scp-1 inhibitors by thermal shift binding. shares compounds with Scp1 inh. Recombinant SCP1, Sypro Orange thermal shift Tm. thermal shift relative to vanadate control, % at 40 µM. actives 25% (n = 1,500);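 active means substances whose mean melting-temperature shift, as a percentage of the reference inhibitor's shift, reaches about 5.3%, limit read from the data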;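 further: 0% = Tm of DMSO wells and 100% = Tm with sodium orthovanadate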
# An asterisk follows results filed as active; nt = not tested or not shown.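 How the source made its calls, unless noted: active means inhibition of at least 30% at 20 µM; inactive means the rest.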
SMILES,STEP block,NadD block,LMPTP inh,SUMO1-SIM PPI,DNMT1 block,Scp1 inh,Scp-1 conf,Scp-1 MG ctr,Scp-1 Tm shift
O=C(O)c1ccc(-n2cc(-c3cc4ccccc4oc3=O)[nH]c2=S)cc1,9.6,-2.1,3.3,-3.1,-1.6,84.1*,61.1*,-10.9,1.3
O=c1/c(=C/c2ccc(O)c([N+](=O)[O-])c2)sc2nc3ccccc3n12,89.9*,15.6,92.0*,4.9,-0.2,81.5*,81.6*,-16.2,9.9*
CCCCCNC(=O)C(c1ccnc2ccccc12)n1c(=O)c(-c2cc3ccccc3[nH]2)nc2ccccc21 (stereo not given),nt,nt,3.5,5.5,nt,nt,nt,nt,nt
Cc1nc2cc(NC(=O)N3CCN(c4ccccn4)CC3)ccc2o1,-3.1,-11.5,4.5,0.3,0.2,-7.7,nt,nt,nt
Cc1noc(C)c1C(=O)Nc1nccs1,-1.2,-2.6,0.2,10.2,0.9,14.0,nt,nt,nt
O=C(CCN1C(=O)/C(=C/c2ccc3c(c2)OCO3)SC1=S)NNC(=O)c1cccnc1,2.0,9.7,7.3,-12.1,-2.2,61.7*,45.8*,-9.0,0.3
O=C(Nc1ccc(F)cc1)c1cccc(N2C(=O)c3ccccc3C2=O)c1,13.3,-7.6,1.5,20.9,-0.5,81.7*,55.4*,-5.2,-2.9
COc1ccc(/C=C/c2ccc3ccccc3[n+]2C)cc1OC,0.4,18.1,2.4,-29.6,-1.9,99.1*,4.5,-6.0,nt
CCCCNC(=O)c1ccc(Cn2c(=S)[nH]c3c([nH]c4ccc(OC)cc43)c2=O)cc1,-1.8,15.9,-1.3,5.4,26.1,-1.8,nt,nt,nt
CCOC(=O)N1CCN(S(=O)(=O)c2c(C)nc3scc(C)n3c2=O)CC1,-2.2,-1.9,-0.4,1.0,0.9,-6.5,nt,nt,nt
CCC1CCCCN1C(=O)Cn1c(=O)n(CCCC(=O)NCc2ccco2)c(=O)c2sccc21 (stereo not given),-0.2,2.2,1.6,-4.6,-0.1,-7.2,nt,nt,nt
O=C(CSc1ccc(-c2ccccc2)nn1)N1CCCc2ccccc21,2.2,-1.6,1.4,0.5,1.7,58.3*,0.5,-3.2,nt
COc1ccc(C(=O)Nc2cnc3sc(C)nn3c2=O)cc1,-0.8,-8.7,-2.1,3.8,1.2,51.4*,-17.2,-18.6,nt
CCn1ccnc1CN(C)Cc1cn(-c2cc(C)ccc2C)nc1-c1ccccc1,6.1,-3.3,1.9,-0.4,-4.1,-2.2,nt,nt,nt
CCCCn1c(Cn2nc(C(=O)O)c3ccccc3c2=O)nc2cc(S(N)(=O)=O)ccc21,0.7,2.8,-1.6,-6.2,1.4,-3.0,nt,nt,nt
O=C(CCNC(=O)c1ccc(Cl)cc1)NCc1ccco1,-0.2,-4.5,-0.1,3.9,12.7,-4.7,nt,nt,nt
COC(=O)[C@H]1C[C@H](O)CN1S(=O)(=O)c1ccc(Br)cc1F,-2.9,2.3,-0.7,2.9,7.0,53.3*,-14.8,-16.2,nt
Cn1c(N)c(C(=O)COC(=O)Cc2ccc(F)cc2)c(=O)n(C)c1=O,1.4,-4.4,-1.2,6.2,0.9,-6.9,nt,nt,nt
O=C1c2ccccc2-c2c1c1ccccc1c(=O)n2CCO,0.9,-1.0,3.0,-29.3,7.7,7.1,nt,nt,nt
COC1=C/C(=C/c2c(N)n3nc(CC(=O)N4CCCC4)sc3nc2=O)C=CC1=O,-3.0,2.0,1.4,-22.2,0.8,-1.7,nt,nt,nt
O=C(CCCOc1ccc(Cl)cc1Cl)N/N=C/c1cccc([N+](=O)[O-])c1,2.9,-3.7,19.0,-7.9,13.0,92.2*,55.0*,-9.8,2.5
C/C(=N\NC(=O)c1cc(-c2cccc([N+](=O)[O-])c2)n[nH]1)c1ccccc1O,96.8*,10.3,8.6,-14.8,60.1*,95.8*,85.3*,-5.7,6.3*
CCOC(=O)CCn1nc(-c2ccc(Cl)cc2)cc1N,0.7,-2.5,1.5,2.8,9.3,89.2*,-18.8,-15.6,nt
C=CCOc1ccc(/C=C\c2nc(O)c([N+](=O)[O-])c(=O)[nH]2)cc1OC,2.5,1.2,-0.9,7.3,9.0,62.0*,58.8*,-2.1,-8.0
COC(=O)c1ccn(CC(=O)NC2CCCCC2)n1,3.5,2.9,1.2,1.2,9.0,66.0*,48.1*,-3.0,-3.3
SMILES,STEP block,NadD block,LMPTP inh,SUMO1-SIM PPI,DNMT1 block,Scp1 inh,Scp-1 conf,Scp-1 MG ctr,Scp-1 Tm shift
CC(C)c1onc(C(=O)N2CCN(c3ccccc3)CC2)c1[N+](=O)[O-],0.7,-3.7,-1.3,-6.7,-1.7,-13.9,nt,nt,nt
O=C(NCC[C@@H]1CC[C@@H](NS(=O)(=O)Cc2ccccc2)[C@@H](CO)O1)C1CC1,nt,nt,0.8,9.9,nt,nt,nt,nt,nt
O=S(=O)([O-])CCC[n+]1ccc(Oc2ccccc2)cc1,6.5,17.1,-1.7,-2.5,1.4,95.4*,93.5*,0.1,-24.9
COc1ccc2nc(N3C(=O)CNC3=S)sc2c1,0.0,-1.3,-0.3,6.8,-4.3,-6.6,nt,nt,nt
O=C(/C=C/C(=O)N1CCc2ccccc2C1)N1CCc2ccccc2C1,-1.6,-1.3,-2.3,6.1,-10.9,-4.5,nt,nt,nt
CC(C)c1ccc(OC(=O)c2cccc(S(=O)(=O)N3CCN(C)CC3)c2)cc1,-1.9,5.6,-2.3,3.1,-0.8,95.6*,86.2*,-8.2,-27.0
NC1=NC(=O)C(CC(=O)NCc2ccccc2)S1 (stereo not given),0.0,0.9,-0.6,-4.8,4.4,3.1,-13.2,-9.0,nt
O=C(N/N=C/c1ccc(-c2cccc([N+](=O)[O-])c2)o1)c1ccc([N+](=O)[O-])cc1,3.2,27.9,1.9,-11.3,2.2,52.5*,-19.7,-18.4,nt
CCOc1ncccc1C(=O)N(C)CC(=O)Nc1ccccc1SC,-6.5,5.6,-0.2,-0.8,4.4,60.2*,-3.0,-7.1,nt
O=C(N/N=C/c1ccc(-c2cccc([N+](=O)[O-])c2)o1)c1ccccc1O,9.1,25.7,14.5,-2.6,-1.3,74.5*,76.7*,-10.4,9.2*
Nc1nc2ccccc2[nH]1,-3.6,-4.8,1.1,5.7,-2.0,-6.5,nt,nt,nt
O=C1/C(=C/c2c[nH]c3ccccc23)CCC/C1=C\c1c[nH]c2ccccc12,-9.0,20.5,2.8,-11.1,-30.2,-46.7,nt,nt,nt
O=C(N/N=C\c1cccnc1)c1cc(-c2ccc(Cl)s2)[nH]n1,8.2,-0.2,33.9,-8.9,8.7,61.5*,53.5*,-18.1,4.7
c1cnc2ccc3c(c2c1)COCO3,-1.4,-0.6,16.1,1.6,-1.3,7.1,nt,nt,nt
